Only a selection was taken, and hits are over-represented in it overall.
IDH1 mut inh – inhibitors of IDH1 R132H reductase, primary screen, biochemical, plate reader, single point | 70,000 tested, 0.18% active | inhibition, % at 10 µM | Isocitrate dehydrogenase [NADP] cytoplasmic (Homo sapiens), O75874 | diaphorase/resazurin fluorescence, 60 min; in the data active means inhibition above about 34%; inconclusive means no clear call, values can overlap the other calls; inactive means below about 11%;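 further: 0% = DMSO and 100% = no enzyme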
Target sequence (O75874 whole entry R132H): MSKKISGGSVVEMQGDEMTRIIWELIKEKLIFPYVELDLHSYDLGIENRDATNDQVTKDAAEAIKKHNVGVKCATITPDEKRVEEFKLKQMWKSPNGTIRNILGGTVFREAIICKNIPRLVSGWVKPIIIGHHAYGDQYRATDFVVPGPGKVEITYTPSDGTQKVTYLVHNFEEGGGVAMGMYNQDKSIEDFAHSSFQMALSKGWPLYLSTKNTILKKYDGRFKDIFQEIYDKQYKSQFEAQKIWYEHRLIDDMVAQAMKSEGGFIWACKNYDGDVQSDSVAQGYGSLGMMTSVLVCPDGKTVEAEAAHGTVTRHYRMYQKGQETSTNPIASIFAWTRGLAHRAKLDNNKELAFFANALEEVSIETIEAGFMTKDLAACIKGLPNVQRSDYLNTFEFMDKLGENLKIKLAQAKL
T cruzi growth-1 – T. cruzi intracellular proliferation inhibitors, primary screen, cell-based, beta-gal Tulahuen parasites, NIH3T3 host, luminescence. T. cruzi beta-gal in NIH3T3, GalScreen luminescence, 90 h. AID 624255, 2012. inhibition, % at 8.34 µM. 77,000 tested, 5.9% active;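 active means mean inhibition above about 93%, with at least 55% of replicates each passing it, limit read from the data, passing the limit was not always enough; inconclusive means only one of those two conditions holds; inactive means neither condition holds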
KDM4C inh – inhibitors of GASC-1 (KDM4C) histone demethylase, primary screen, biochemical, single concentration HTS. Lysine-specific demethylase 4C (Homo sapiens), Q9H3R0. GST-KDM4C 2-372, H3K9me3 peptide, LANCE TR-FRET. inhibition, % at 12.5 µM. 96,000 tested, 0.15% active;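 active means mean replicate inhibition above about 25%, with at least 55% of replicates also reaching it, limit read from the data, passing the limit was not always enough; inconclusive means only one of those two conditions met; inactive means neither condition met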
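reagent = H3K9me3 peptide substrate, Fe(II), 2-oxoglutarate | system = GST-tagged GASC-1 (JMJD2C) catalytic fragment, aa 2-372 | amount = enzyme final amount 10 nM | read-out = Fall in 671/618 emission ratio as inhibition | medium = HEPES buffer, pH 7.5, plus ascorbate | schedule = 30 min reaction, 60 min detection, RT | measured by = LANCE TR-FRET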
T cruzi growth-2 – T. cruzi intracellular proliferation inhibitors, confirmation, cell-based, NIH3T3 host, beta-gal parasite, luminescence, cherry-pick. shares compounds with T cruzi growth-1. T. cruzi beta-gal in NIH3T3, GalScreen luminescence, 90 h. inhibition, % at 8.35 µM. 5,600 tested, 72% active. AID 651739, 2012;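 active means mean replicate inhibition above about 95% and at least 55% of replicates individually reaching it, limit read from the data; inconclusive means only one of the two criteria is met; inactive means neither criterion is met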
T cruzi growth-3 – inhibitors of intracellular T. cruzi replication, confirmation, NIH3T3 host cells, beta-gal parasites, cherry-pick, set 2; shares compounds with T cruzi growth-1; T. cruzi beta-gal in NIH3T3, GalScreen luminescence, 90 h; inhibition, % at 2.09 µM; 5,600 tested, 21% active;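 active means mean inhibition above about 95%, with at least 55% of replicates also reaching it, limit read from the data; inconclusive means meets just one of the two conditions; inactive means meets neither condition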;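 further: plate controls were neutral control median for no effect and positive control median for full effect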
3T3 cytotox – cytotoxicity in mouse NIH/3T3 fibroblasts, confirmation, cytotoxicity control for T. cruzi proliferation inhibitor project, cell-based, cherry-pick, single point | 5,600 tested, 14% active | shares compounds with T cruzi growth-1 | cytotoxicity (signal decrease), % at 8.35 µM | NIH/3T3 viability, CellTiter-Glo ATP luminescence, 90 h;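 active means mean signal decrease across replicates above about 35% based on untreated-well scatter, with enough replicates individually passing, limit read from the data; inconclusive means no rule stated though some were filed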;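 further: 0% = median of neutral control wells and 100% = median of positive control wells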
3T3 cytotox 2 – NIH/3T3 fibroblast cytotoxicity, confirmation, cytotoxicity control, cell-based, cherry-pick, single point, set 2. shares compounds with T cruzi growth-1. AID 651744, 2012. NIH/3T3 viability, CellTiter-Glo ATP luminescence, 90 h. inhibition, % at 24.9 µM. 5,600 tested, 56% active;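 active means mean loss of cell viability signal at or above a set limit, and enough replicates individually reaching it; inconclusive means meets only the mean limit or only the replicate share; inactive means meets neither condition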;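 further: 0% = median of neutral control wells and 100% = median of positive control wells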
Active calls of the source: *; ? = inconclusive; . = no result shown.

SMILES	IDH1 mut inh	T cruzi growth-1	KDM4C inh	T cruzi growth-2	T cruzi growth-3	3T3 cytotox	3T3 cytotox 2
C/C=C/c1ccc([C@@H]2[C@H](C#N)N(c3ncc(CC)s3)[C@H]2CO)cc1	.	94	-4	.	.	.	.
CC(C)CC#Cc1ccc2c(c1)O[C@@H](CN(C)Cc1cncnc1)[C@H](C)CN([C@H](C)CO)S2(=O)=O	0	52	0	.	.	.	.
CCC(=O)N1CCCCN2[C@@H](CO)[C@H](c3ccc(-c4cccnc4)cc3)[C@@H]2C1	.	100*	-1	96*	68	13	29*
COC(=O)c1ccc(Cl)c(NC(=O)CN(c2cccc(Cl)c2)S(C)(=O)=O)c1	3	.	.	.	.	.	.
Cc1cc(C(=O)Nc2cccc3c2O[C@@H](CN(C)Cc2ccc(C(=O)Nc4ccccc4N)cc2)[C@@H](C)CN([C@@H](C)CO)C3=O)n(C)n1	1	101*	0	102*	74	-4	28
COc1ccc(S(=O)(=O)Nc2ccc3c(c2)C(=O)N([C@@H](C)CO)C[C@H](C)[C@@H](CN(C)S(=O)(=O)c2ccc(Cl)cc2)OCCCC[C@@H](C)O3)cc1	0	99*	0	101*	114*	-2	35*
CCOc1ccc(NC(=O)C(C)Sc2ncnc3sc(-c4ccccc4)cc23)cc1 (stereo unspecified)	0	.	.	.	.	.	.
C[C@H]1CN([C@@H](C)CO)S(=O)(=O)c2ccc(Br)cc2O[C@@H]1CN(C)S(=O)(=O)c1ccc(F)cc1	-1	90	-2	.	.	.	.
CCC(=O)N(C)C[C@@H]1Oc2cc(C#CCN(C)C)ccc2S(=O)(=O)N([C@H](C)CO)C[C@@H]1C	0	94	1	.	.	.	.
COc1ccc(C#Cc2ccc3c(c2)[C@@H]2[C@@H](CCN2C(=O)C2CCCCC2)[C@@H](CO)N3)cc1	.	101*	-1	101*	86	27	95*
C[C@@H]1CCCCO[C@@H](CN(C)S(=O)(=O)c2ccc(F)cc2)[C@@H](C)CN([C@H](C)CO)C(=O)c2cc(NC(=O)Nc3ccc(C(F)(F)F)cc3)ccc2O1	.	104*	0	111*	106*	?	62*
CCOC(=O)c1c(NC(=O)COc2ccc(F)cc2)sc2c1CCCC2	0	.	.	.	.	.	.
CC(C)NC(=O)N1CCCCN2[C@H](C1)[C@H](c1ccc(C#Cc3ccccc3F)cc1)[C@@H]2CO	.	70	-1	.	.	.	.
Cc1ccc(S(=O)(=O)N(C)C[C@@H]2OCCCC[C@H](C)Oc3ccc(NS(=O)(=O)c4ccccc4)cc3C(=O)N([C@H](C)CO)C[C@@H]2C)cc1	.	?	0	.	.	.	.
CC1CCC2C(C(=O)O)=COC(O[C@@H]3O[C@H](CO)[C@@H](O)[C@H](O)[C@H]3O)C12 (stereo partly specified)	0	.	.	.	.	.	.
COc1ccc(S(=O)(=O)Nc2ccc3c(c2)CC(=O)N([C@H](C)CO)C[C@H](C)[C@@H](CN(C)Cc2ccc4c(c2)OCO4)O3)cc1	2	?	1	108*	62	-17	-5
C[C@@H]1CN([C@@H](C)CO)C(=O)c2c(c3ccccc3n2C)-c2ccccc2CO[C@@H]1CN(C)S(=O)(=O)c1ccsc1	3	62	-2	.	.	.	.
N#C[C@@H]1[C@@H](c2ccc(C#CC3CC3)cc2)[C@H](CO)N1C(=O)Cc1ccccn1	.	99*	-2	104*	75	?	1
Cc1noc(C)c1S(=O)(=O)N(C)C[C@H]1OCCCC[C@H](C)Oc2ccc(NC(=O)Nc3ccccc3)cc2C(=O)N([C@H](C)CO)C[C@@H]1C	.	.	-2	.	.	.	.
CNC[C@@H]1Oc2cc(C#Cc3ccccn3)ccc2S(=O)(=O)N([C@@H](C)CO)C[C@H]1C	-1	105*	-3	107*	73	-36	-22
O=C(CSc1nnc(-c2ccncc2)n1-c1ccc(Cl)cc1)Nc1ccccc1-c1ccccc1	0	.	.	.	.	.	.
CO[C@@H]1CN(C)C(=O)c2ccc(NC(=O)Nc3c(C)noc3C)cc2OC[C@H](C)N(C)C[C@H]1C	1	-13	-1	.	.	.	.
O=[N+]([O-])c1ccccc1-c1ccc(-c2nn3c(-c4ccccc4)nnc3s2)o1	0	.	.	.	.	.	.
COc1ccc(C)cc1S(=O)(=O)N1CCCC(C(=O)Nc2ccccc2F)C1 (stereo unspecified)	0	.	.	.	.	.	.
N#C[C@H]1[C@@H](c2ccc(-c3cccc(F)c3)cc2)[C@H](CO)N1C(=O)NC1CCCC1	.	93	-1	.	.	.	.
SMILES	IDH1 mut inh	T cruzi growth-1	KDM4C inh	T cruzi growth-2	T cruzi growth-3	3T3 cytotox	3T3 cytotox 2
O=C(Nc1ccccc1)c1ccc(CSc2nnc(-c3ccncc3)n2-c2ccccc2)cc1	0	.	.	.	.	.	.
CCCCCCC/C=C/C(=O)CCc1ccc(O)c(OC)c1	6	.	.	.	.	.	.
C[C@@H]1CCCCO[C@@H](CN(C)C(=O)Nc2cccc3ccccc23)[C@H](C)CN([C@H](C)CO)C(=O)c2cc(NS(=O)(=O)c3ccccc3)ccc2O1	.	.	-2	.	.	.	.
C[C@H]1CN([C@@H](C)CO)C(=O)c2cc(C#Cc3cccnc3)cnc2O[C@@H]1CN(C)Cc1ccccc1	-1	91	-3	.	.	.	.
CCc1cccc(C)c1NC(=O)CSc1nnc(C)n1-c1ccc(F)cc1	1	.	.	.	.	.	.
Cc1c(Cl)cccc1NC(=O)C(C)N(c1ccc(Oc2ccccc2)cc1)S(C)(=O)=O (stereo unspecified)	4	.	.	.	.	.	.
COC(=O)c1cccc(NC(=O)COc2ccc(OC)cc2)c1C	0	.	.	.	.	.	.
C[C@H](CO)N1C[C@H](C)[C@@H](CN(C)Cc2ccc3c(c2)OCO3)Oc2ccc(NC(=O)Nc3cccc4ccccc34)cc2CC1=O	0	109*	-1	101*	104*	41*	52*
C[C@H](CO)N1C[C@H](C)[C@H](CN(C)C(=O)Nc2ccccc2)OCc2ccccc2-c2ccccc2C1=O	.	44	-4	.	.	.	.
Cc1ccc(S(=O)(=O)Nc2ccc3c(c2)C(=O)N([C@@H](C)CO)C[C@@H](C)[C@@H](CN(C)C(=O)Nc2cccc4ccccc24)OCCCC[C@H](C)O3)cc1	.	92	-2	.	.	.	.
Cc1ccc(S(=O)(=O)Nc2ccc3c(c2)C(=O)N([C@H](C)CO)C[C@@H](C)[C@H](CN(C)C(=O)Nc2ccc(F)cc2)OCCCC[C@H](C)O3)cc1	0	100*	-1	106*	47	-38	16
C[C@@H]1CCCCO[C@H](CN(C)S(=O)(=O)c2ccccc2)[C@H](C)CN([C@H](C)CO)C(=O)c2cc(NC(=O)Nc3ccccc3)ccc2O1	3	103*	.	113*	61	18	34*

Screening results: PubChem BioAssay, Broad Institute
